Source: the EternaBench riboswitch data

System: MS2 coat protein
Test: apparent Kd, MS2 coat protein; higher = weaker binding; RNA-MaP array
Procedure, shortened: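 Designed RNAs were transcribed in place on an Illumina sequencing chip from sequenced DNA templates. At room temperature and with or without input ligand, they were incubated with fluorescently labeled MS2 coat protein from 1.5 nM to 3 μM, for 0.8–1.5 h at the lowest and 10–20 min at the highest concentrations. Apparent Kd is the median of the binding-curve fits made per cluster, with designs measured on fewer than 10 clusters excluded.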

[1] = designed as: OFF switch for flavin mononucleotide, no ligand
[2] = ligand present: flavin mononucleotide, designed as: OFF switch for flavin mononucleotide
[3] = designed as: ON switch for tryptophan, no ligand
[4] = ligand present: tryptophan, designed as: ON switch for tryptophan
[5] = designed as: ON switch for flavin mononucleotide, no ligand
[6] = ligand present: flavin mononucleotide, designed as: ON switch for flavin mononucleotide

Sequence | apparent Kd [1] [nM] | apparent Kd [2] [nM] | further results
UAUGUACAUGAGGAUCACCCAUGUUAGGAUAUAUGGCCGCGCUUUAAACACCGUGCACAUAGAAGGAACAUUUG | 35 | 33.7 | –
ACAAAGACAGGAUAUACAAAUUACAACUAAUCAAGGAAAAGACAUGAGGAUCACCCAUGUAGAAGGGUCAAUAA | 26.9 | 20.5 | –
GACGGCUCGACGGCCGCCACUCCCUCCGACUGAAGGCACAGUGGACAUGAGGAUCACCCAUGUCCGAGGACCGGGUCGAUCCUGG | – | – | apparent Kd [3]: 17.7 nM; apparent Kd [4]: 17.6 nM
AGACAUGAGGAUCACCCAUGUGAAGUGGAUACCAGCCGCAGCGAUGGCCCUUGGCAGCCAGCUUUGUGUCGAUACAUCCGCACUU | – | – | apparent Kd (designed as: OFF switch for theophylline, no ligand): 15.9 nM; apparent Kd (ligand present: theophylline, designed as: OFF switch for theophylline): 25.8 nM
AUCGACAAAGGAUAUGAUGCGAAUGACAUGAGGAUCACCCAUGUGGAGCCAAGUGUCCCGUCAGAAGGUUGUACGU | 152 | 313 | –
ACAAUCACAUGAGGAUCACCCAUGUUAGACAGGGUCAAUGUGAAGGAUAUGAACAAUGAAAAUACUCAGAAGGUCAUAUUGAAA | – | – | apparent Kd [5]: 192 nM; apparent Kd [6]: 27.4 nM
AAUAGCUAAGGAUAUACGUACUCAGAGUGAUAAAUCAAAUAACAUGAGGAUCACCCAUGUAGAAGGAAGAAAUA | 30.9 | 26.1 | –
GCUGUAGAAGGAUAUCACAGGAUGGACAUGAGGAUCACCCAUGUUCUUUACUCCGCACCUUGAGAAGGUCUAAGUC | 6.27 | 5.88 | –
GUCCUCGAAGGAUAUAUUGGAAAUUACAUGAGGAUCACCCAUGUCUCGUAGUAUAGCACGAUAGAAGGUCGGAAGA | 36.1 | 24.6 | –
GCGUUUGCCAAAGGAUAUCAACAUGUGUUGCUUGCAUUCCUAUACAUGAGGAUCACCCAUGUGGCUGAGAAGGUUGAACACUGG | – | – | apparent Kd [5]: 18.2 nM; apparent Kd [6]: 14.1 nM
UUACAGUCAGGAUAUUGAGUCACCCACAUGAGGAUCACCCAUGUACCUCGAAAACUGGAGCAAGAAGGGACUGCUG | 18.9 | 26.4 | –
AACCGACAUGAGGAUCACCCAUGUGAGGAUAUGUUCGAGCUGGCAGGACCACCCUGGGACAGAAGGCACGUGAA | 11.2 | 17.7 | –
AUAGAAAAUGUAAGGAUAUAUCGAAACAAUAAACGAAAGAAGGAACAUGAGGAUCACCCAUGUAAAGUAAUAAA | 10.3 | 9.25 | –
CAAAACAUGAGGAUCACCCAUGUAGAUACGUGAAAAUUAUGGGAGGAUAUACAAUAGGACUGUAUGAAGAAGGCCCGAAAGCCA | – | – | apparent Kd [5]: 20 nM; apparent Kd [6]: 18.5 nM
ACUGACUUUACGGCCGCCACUCAUUGGCACGUGUCAUGUCAACAUGAGGAUCACCCAUGUAUGAUGAGGACCGGGUAAGGGCUGC | – | – | apparent Kd (designed as: OFF switch for tryptophan, no ligand): 10.9 nM; apparent Kd (ligand present: tryptophan, designed as: OFF switch for tryptophan): 12.7 nM
AACAUGUCUCAAGGAUAUAAAACGCUAAAUGGCUUAGAAGGUGAGGCCGCUGUGAGGAUCCCUGACAUGAGGAUCACCCAUGUC | – | – | apparent Kd [5]: 10.8 nM; apparent Kd [6]: 9.76 nM
GACAUGAGGAUCACCCAUGUGAAAUUCAUGGCGAUAACAUCUGAGGAUAUGUGCAGCCGAGGAAGACAGAAGGCAGAAACACAA | 117 | 119 | –
GGAUAAACUCAGAAGGAACGGCUCAAGUAAUAGUAAGGAUAUGACUGUAGGACUACAUGAGGAUCACCCAUGUUGAUGAAACAG | – | – | apparent Kd [5]: 8.03 nM; apparent Kd [6]: 7.91 nM
UUUUUAUGGCAGACUACCGCACAUGAGGAUCACCCAUGUUACAGAAGGGACCACAUCCCACCUGGUCAGGAUAUGUAUACGCGG | 9.07 | 6.77 | –
UAUCACUGGCAGAAGGUUCUCGGAAGCGAUGGUACUCUAUACAUGAGGAUCACCCAUGUCUACGGAAAGGAUAUGCCAUUGCGA | 70 | 176 | –
GUUAGUUACACGGCCGCCACUCUUUGGCUUGGCUCAAGCUCCCAACAUGAGGAUCACCCAUGUCAGAGGACCGGGUGAACAACGU | – | – | apparent Kd [3]: 134 nM; apparent Kd [4]: 112 nM
GAACUGUGAGGAUAUACAUGAGGAUCACCCAUGUUUGUGUUGGCACGCACUCGGGCAAGUAGAAGGCACAGAUG | 44 | 73.7 | –
